Measurements from ChEMBL document CHEMBL1150763, “Discovery of imidazo[1,5-c]imidazol-3-ones: weakly basic, orally active factor Xa inhibitors” (J Med Chem, 2008).

Tests used:
Coagulation factor X = Coagulation factor X (Homo sapiens, UniProt P00742); assay: Inhibition of human factor 10a
Plasma [1] = assay: Anticoagulant potency in human plasma assessed as concentration required to double the time to clot formation by PT assay; assay type: functional
Method in brief: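 Human normal plasma mixed with compound dilutions in DMSO (1.5 µL into 48.5 µL), preincubated 4 min at 37 °C, clotting started with thromboplastin and timed on an automatic coagulometer. Prolongation relative to DMSO; concentration doubling clotting time derived by least-squares regression; mean of duplicates.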

[2] = Basicity, pKa by titration method; assay type: physicochemical
Plasma [3] = assay: Anticoagulant potency in mouse plasma assessed as concentration required to double the time to clot formation by PT assay; assay type: functional
Plasma [4] = assay: Anticoagulant activity in mouse plasma assessed as ratio of prothrombin time in drug to untreated control at 30 mg/kg, po; assay type: functional
Method in brief: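 Male ICR mice (30-35 g), fasted >12 h, dosed orally at 30 mg/kg as suspension in 0.5% methylcellulose; vehicle controls. Citrated aortic blood drawn 1 h post-dose under pentobarbital anaesthesia, spun 1000g 10 min to platelet-poor plasma. PT on 50 µL plasma preincubated 4 min at 37 °C, started with thromboplastin; clotting time expressed relative to control group (n = 3).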

CYP3A4 = CYP3A4 (Homo sapiens, UniProt P08684); assay: Inhibition of CYP3A4 expressed in human B-lymphoblastoid cells at 10 uM; assay type: ADME, cell-based
CYP3A4, sequence (P08684 whole entry): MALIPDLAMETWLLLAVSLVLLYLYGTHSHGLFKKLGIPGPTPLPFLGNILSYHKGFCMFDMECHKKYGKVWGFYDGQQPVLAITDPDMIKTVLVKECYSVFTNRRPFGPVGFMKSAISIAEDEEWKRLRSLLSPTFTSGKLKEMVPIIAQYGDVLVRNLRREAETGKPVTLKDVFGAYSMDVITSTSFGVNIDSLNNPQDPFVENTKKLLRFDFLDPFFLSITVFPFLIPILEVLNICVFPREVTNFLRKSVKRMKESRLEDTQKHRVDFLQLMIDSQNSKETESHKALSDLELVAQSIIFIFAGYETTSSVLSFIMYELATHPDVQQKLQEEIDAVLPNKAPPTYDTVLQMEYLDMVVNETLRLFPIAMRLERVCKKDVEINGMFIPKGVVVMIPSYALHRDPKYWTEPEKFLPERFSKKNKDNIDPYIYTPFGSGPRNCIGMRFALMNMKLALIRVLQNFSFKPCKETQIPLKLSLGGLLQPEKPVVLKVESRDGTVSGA
Method in brief: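 Recombinant CYP3A4 (10 nM, from CYP3A4-expressing human B-lymphoblastoid cells) incubated with 100 µM testosterone and 10 µM test compound for 30 min at 37 °C; 6β-hydroxytestosterone formation quantified by HPLC-UV.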

physchem = settings: buffer, pH 7.4
Rattus norvegicus [5] = assay: Effect on bleeding time in Sprague-Dawley rat at 0.3 mg/kg, po; assay type: functional
Method in brief: (§1)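 Male Sprague-Dawley rats (7 weeks old) dosed orally 18 h before measurement, then anesthetized with sodium pentobarbital. Tail transected 2-3 mm from the tip; blood blotted with filter paper every 30 s until bleeding stopped or 30 min elapsed. Bleeding time given as mean ± SEM, n = 6, compared with a vehicle group by one-tailed Shirley-Williams' test.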

Rattus norvegicus [6] = assay: Effect on bleeding time in Sprague-Dawley rat at 1 mg/kg, po; assay type: functional; method in brief: as §1

Coagulation factor X, sequence (P00742 41-179 limits assumed): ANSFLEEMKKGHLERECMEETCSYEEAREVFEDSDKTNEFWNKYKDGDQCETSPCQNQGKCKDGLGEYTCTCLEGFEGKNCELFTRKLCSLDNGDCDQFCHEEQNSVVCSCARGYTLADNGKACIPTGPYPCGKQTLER
Coagulation factor X, sequence (P00742 235-488 limits assumed): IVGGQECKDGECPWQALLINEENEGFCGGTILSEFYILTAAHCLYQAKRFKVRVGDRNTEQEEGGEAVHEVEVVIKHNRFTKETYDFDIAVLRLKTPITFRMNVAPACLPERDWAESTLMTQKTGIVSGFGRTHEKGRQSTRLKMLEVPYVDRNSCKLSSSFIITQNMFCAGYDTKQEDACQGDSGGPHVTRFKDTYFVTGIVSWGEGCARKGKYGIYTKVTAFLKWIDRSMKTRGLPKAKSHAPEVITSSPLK

IC50 (Coagulation factor X) | pKa [2] | inhibition at 10 µM (CYP3A4) | logD (physchem) | Compound | Activity (Plasma [1]) | Activity (Plasma [3]) | Ratio (Plasma [4]) | Time (Rattus norvegicus [5]) | Time (Rattus norvegicus [6])
910 nM |  |  |  | Cc1nccn1CC1CCN(C(=O)CCS(=O)(=O)c2ccc3cc(Cl)ccc3c2)CC1 | 7.7 µM |  |  |  | 
37 nM | 7.9 | 38% | 2.2 | Cc1nccn1CCC1CCN(C(=O)CCS(=O)(=O)c2ccc3cc(Cl)ccc3c2)CC1 | 0.91 µM | 1.7 µM | 1.1 |  | 
23 nM | 8.2 | 42% | 2.2 | O=C(CCS(=O)(=O)c1ccc2cc(Cl)ccc2c1)N1CCC(c2cnc3n2CCCC3)CC1 | 0.48 µM | 3 µM | 1.1 |  | 
54 nM |  | 53% |  | Cc1nccn1CCN1CCN(C(=O)CCS(=O)(=O)c2ccc3cc(Cl)ccc3c2)CC1 | 0.99 µM | 2.1 µM | 1.1 |  | 
56 nM | 7.2 | 82% | 2 | Cn1cncc1C1CCN(C(=O)CCS(=O)(=O)c2ccc3cc(Cl)ccc3c2)CC1 | 0.49 µM | 2.7 µM | 1.2 |  | 
 |  |  |  | CC(=O)CC(c1ccccc1)c1c(O)c2ccccc2oc1=O (stereo not given) [WARFARIN] |  |  |  | 445 s | 1590 s
